Source: PubChem BioAssay
TLR9-MyD88 inh – blocks human TLR9 binding to MyD88; Q9NR96+Q99836; CHO BLA complementation TLR9-MyD88, CCF4 FRET ratio; inhibition, % at 4.98 µM; 0.21% of 340,000 active;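 active = inhibition above the mean over all tested compounds plus 3 SD, cut at about 21% in these data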;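 also: 0% = DMSO only wells and 100% = clavulanate BLA inhibitor control wells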
CHOP inhibitor – inhibitors of CHOP induction in ER stress response. CHO-K1 CHOP-promoter luciferase, tunicamycin-induced, 15-18 h. inhibition, % at 10 µM. 3.8% of 220,000 active;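 active = compounds that reduced the stress-induced luciferase reporter signal by more than about 70% of percent inhibition, limit read from the data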;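 also: 0% = tunicamycin plus vehicle and 100% = wells without tunicamycin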
XBP1 UPR activ – activators of adaptive arm of unfolded protein response (XBP1); CHO-XBP1 luciferase reporter, IRE1-XBP1 UPR activation, luminescence; percent of tunicamycin response, DMSO as zero; activation, % at 20 µM; 0.33% of 330,000 active; AID 463104;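 active = versus positive control, 20 µM dose yields 30% or more activation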;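 also: 100% = tunicamycin at 10 µg/mL and 0% = DMSO only wells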
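Material: IRE1-XBP1 luciferase reporter CHO line / Quantity: one thousand reporter cells per well / Buffer or medium: F12 with 10% serum / Compound: 20 µM single concentration, DMSO 1% / Times: 6 h treatment, 37 °C / Detection: Steady-Glo luciferase glow luminescence, 10 min after reagent addition / Benchmarks: tunicamycin high, DMSO low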
TLR4 MyD88 comp – blocks binding of human TLR4 to MyD88 | O00206+Q99836 | HeLa CL3-4 TLR4/MyD88 BLA complementation, FRET ratio | inhibition, % at 8.4 µM | 0.18% of 200,000 active | AID 861; in the data active = inhibition above about 25%;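 also: 0% = vehicle and 100% = reference inhibitor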
NOD2 RIPK2 PPI – blocks binding of human NOD2 to RIPK2; inhibition, % at 4.98 µM; CHO BLA complementation NOD2-RIPK2, CCF4 ratio; 0.38% of 360,000 active; O43353; AID 624267; in the data active = inhibition above about 21%;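 also: 0% = vehicle only and 100% = reference blocker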
CHOP UPR activ – activators of apoptotic arm of unfolded protein response (CHOP); CHO-CHOP luciferase reporter, UPR activation, luminescence; percent of tunicamycin response over DMSO baseline; activation, % at 10 µM; 0.34% of 330,000 active; AID 449763;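 active = at 10 µM dose, activation of 40% or more, normalized to positive control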;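 also: 100% = tunicamycin at 10 µg/mL and 0% = DMSO alone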
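System: CHO-CHOP luciferase reporter cell line | Buffer or medium: F12 medium containing 10% fetal bovine serum | Doses: One dose, 10 µM in 0.5% DMSO | Times: 6 h compound exposure at 37 °C after overnight seeding | Signal: Luciferase luminescence | Read-out: % activation vs tunicamycin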
UPR CHOP confirm – confirmation of apoptotic unfolded protein response (CHOP) activators; CHO-CHOP cells, CHOP-luciferase reporter luminescence; percent of tunicamycin response, DMSO as zero; activation, % at 10 µM; shares compounds with CHOP UPR activ; 64% of 1,000 active; in the data active = activation above about 33%;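 also: 0% = DMSO wells and 100% = tunicamycin 10 µg/mL wells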
Active calls of the source: *; . = no result shown. The sample as a whole holds a higher share of hits than the screen did.

SMILES	TLR9-MyD88 inh	CHOP inhibitor	XBP1 UPR activ	TLR4 MyD88 comp	NOD2 RIPK2 PPI	CHOP UPR activ	UPR CHOP confirm
CCC(C)Nc1nc(-c2ccccn2)nc2ccccc12 (centres undefined)	-10	.	11	.	-2	47*	21
O=C(C[C@H]1C/C=C\C[C@@H](Cc2ccc(F)cc2)C(=O)O[C@H](c2ccccc2)CNC1=O)NCCO	6	.	0	.	-11	0	.
Oc1ccc(/C=N/Nc2cc(N3CCCC3)nc(N3CCCC3)n2)cc1O	3	12	18	-10	-4	126*	124*
COc1cc(/C=N\NC(=O)c2ccc(Cn3nc([N+](=O)[O-])c(Cl)c3C)o2)ccc1O	-6	-18	-1	-4	1	1	.
NC(=O)C1CCN(C2=C(Cl)C(=O)c3ccccc3C2=O)CC1	3	-183	4	7	6	394*	-10
CCCN(CCC)C(=O)c1cc([N+](=O)[O-])cc2c1-c1ccc([N+](=O)[O-])cc1C2=C(C#N)C#N	.	-66	-2	.	.	335*	201*
C[C@@H]1CN([C@H](C)CO)C(=O)CCCn2cc(nn2)CO[C@H]1CN(C)C(=O)Nc1ccccc1	2	.	.	.	-11	.	.
OC(CON=C1c2ccccc2-c2ccccc21)CN1CCNCC1 (centres undefined)	2	1	4	-4	-5	1	.
CCOC(=O)c1c(C)oc2c1c(C(c1ccccc1)N1CCOCC1)c(O)c1ccccc12 (centres undefined)	-9	-23	11	16	-3	62*	73*
Cc1ccccc1/C=C/C(=O)c1ccc([N+](=O)[O-])o1	.	.	0	.	.	112*	68*
Cc1nnc(N2C(=O)c3oc4ccccc4c(=O)c3C2c2ccco2)s1 (centres undefined)	-5	9	-3	-2	-9	-1	.
CC(C)OC(=O)CC(=O)CSc1nc2c(cc1C#N)CCCCCC2	4	31	1	7	-7	-1	.
CCOc1ccc(C(=O)NC(Cc2ccccc2)C(=O)OC)cc1 (centres undefined)	7	-32	-1	5	-10	6	.
COc1ccc(/C=C/C(=O)Oc2ccc(C)cc2)cc1	0	.	29	.	-14	43*	40*
O=Cc1ccc2ccc3cccnc3c2n1	7	.	5	.	4	3	.
Cc1ccc(CC(=O)NCc2cccnc2)cc1	.	-4	-3	-1	.	-1	.
CC(=O)Nc1nc2c(ccc3ccccc32)s1	-2	.	-3	.	10	2	.
O=C(Nc1ccc(N2CCOCC2)cc1)c1ccc([N+](=O)[O-])o1	-4	.	0	.	7	57*	61*
COC(=O)[C@]12CCCCC=C1N(Cc1cccc3ccccc13)C(=O)[C@H](CC(=O)NCc1cccs1)C2	.	.	.	.	-5	.	.
Clc1ccc(OCc2nnc(-c3ccccc3Br)o2)c(Cl)c1	10	-43	1	-3	-7	3	.
CCc1c(C)sc(NC(=S)N2CC(C)OC(C)C2)c1C(=O)OC (centres undefined)	7	10	-2	-5	1	2	.
Cc1nc2scc(-c3ccccc3)c2c(=O)n1N=C1C=CC(=O)C=C1	.	110*	-7	7	.	90*	13
COc1ccc(C(c2c(C)[nH]n(C(N)=S)c2=O)C(C#N)C#N)cc1 (centres undefined)	7	-59	2	-4	-5	62*	56*
CC1=CC(C)(C)N2C(=O)C3(NCCc4c3[nH]c3ccccc43)c3cc(C)cc1c32 (centres undefined)	2	-16	-2	.	3	2	.
Oc1c(C(c2ccccn2)N2CCC(Cc3ccccc3)CC2)cc(Cl)c2cccnc12 (centres undefined)	.	-346	14	2	.	43*	74*
SMILES	TLR9-MyD88 inh	CHOP inhibitor	XBP1 UPR activ	TLR4 MyD88 comp	NOD2 RIPK2 PPI	CHOP UPR activ	UPR CHOP confirm
CCOC(=O)c1c(C)oc2c1c(C(c1cccnc1)N1CCCCC1)c(O)c1ccccc12 (centres undefined)	0	17	11	6	2	114*	182*
Cc1ccc(NC(=O)c2cnc(SCC(=O)NCC3CCCO3)n(C)c2=O)cc1C (centres undefined)	-7	.	-4	.	-6	51*	24
CCOC(=O)c1c(NC(=O)c2ccco2)n(C2CCCCC2)c2nc3ccccc3nc12	9	40	5	6	1	40*	0
CCc1nnc(NC(=O)c2nc(S(=O)(=O)Cc3ccccc3)ncc2Cl)s1	3	.	-9	.	18	59*	13
CCN1CCN(Cc2ccc(NC(=O)c3cc(NC(=O)N4CCNC4=O)cc(OC)c3)cc2C(F)(F)F)CC1	-1	10	2	.	-11	-1	.
COc1ccc(/C=C/C(=O)c2ccc([N+](=O)[O-])o2)cc1	1	.	-6	.	-3	89*	99*
C/C(=N/OC(=O)c1ccc(Cl)cc1Cl)c1oc(C)nc1C	-8	-5	6	.	-2	5	.
CCCN1C/C(=C/c2ccc3c(c2)OCO3)C(=O)/C(=C/c2ccc3c(c2)OCO3)C1	4	97*	6	-7	-2	55*	115*
O=C(CSc1nc2[nH]ncc2c(=O)[nH]1)Nc1ccc(Cl)cc1	-9	.	-1	.	-7	1	.
O=C(OCC(=O)N1CCCC1)c1cnc(Cl)c(Cl)c1	-10	.	-3	.	-5	2	.
CC(=O)/C(=C/c1ccccc1)C(=O)Nc1ccccc1C	2	-77	-3	0	-15	46*	64*
NC(N)=Nc1ccc(C=C2C=Cc3ccccc32)cc1	11	.	.	.	6	.	.
O=C(CCl)Nc1cccc(S(=O)(=O)NC2=NCCCCC2)c1	-7	.	20	.	-6	167*	81*
COC(=O)Cn1ccnc1[N+](=O)[O-]	-1	.	.	.	1	.	.
CCCCCCCCOc1ccc(C2OC34CCCCC3C(C#N)(C#N)C2(C#N)C(=N)O4)cc1 (centres undefined)	6	-46	-2	-2	1	45*	29
CC(C)c1nnc(NC(=O)c2nc(S(=O)(=O)Cc3ccccc3F)ncc2Cl)s1	.	.	-9	.	.	56*	18
O=C(Nc1ccc(S(=O)(=O)N2CCOCC2)cc1)c1ccc([N+](=O)[O-])o1	10	-89	-1	.	20	139*	98*
O=C1NC(=O)C(=CC=Cc2ccccc2)S1	2	.	.	.	-7	.	.
O=C(Nc1ccc(S(=O)(=O)N2CCOCC2)cc1)c1ccc([N+](=O)[O-])s1	0	.	4	.	-8	68*	4
COC(=O)c1cc(=O)n(CCc2ccc(OC)c(OC)c2)c(=Nc2ccc(F)c(Cl)c2)s1	2	-22	13	15	-4	41*	63*
CN=c1scc(-c2ccco2)n1/N=C/c1ccc(O)c(O)c1	0	23	-3	-9	-6	52*	70*
